{"source": "paper PMC1389615", "about": "(The Journal of General Physiology, 2004)", "test_in_all_cases": "inside-out patch clamp, block of cGMP-activated current, Hill fit", "type_in_all_cases": "cell-based", "key": {"CNGA1 [1]": {"target": "T1, CNGA1 (Bos taurus, UniProt Q00194, R342Y)", "T1 sequence (Q00194 1-690 R342Y)": "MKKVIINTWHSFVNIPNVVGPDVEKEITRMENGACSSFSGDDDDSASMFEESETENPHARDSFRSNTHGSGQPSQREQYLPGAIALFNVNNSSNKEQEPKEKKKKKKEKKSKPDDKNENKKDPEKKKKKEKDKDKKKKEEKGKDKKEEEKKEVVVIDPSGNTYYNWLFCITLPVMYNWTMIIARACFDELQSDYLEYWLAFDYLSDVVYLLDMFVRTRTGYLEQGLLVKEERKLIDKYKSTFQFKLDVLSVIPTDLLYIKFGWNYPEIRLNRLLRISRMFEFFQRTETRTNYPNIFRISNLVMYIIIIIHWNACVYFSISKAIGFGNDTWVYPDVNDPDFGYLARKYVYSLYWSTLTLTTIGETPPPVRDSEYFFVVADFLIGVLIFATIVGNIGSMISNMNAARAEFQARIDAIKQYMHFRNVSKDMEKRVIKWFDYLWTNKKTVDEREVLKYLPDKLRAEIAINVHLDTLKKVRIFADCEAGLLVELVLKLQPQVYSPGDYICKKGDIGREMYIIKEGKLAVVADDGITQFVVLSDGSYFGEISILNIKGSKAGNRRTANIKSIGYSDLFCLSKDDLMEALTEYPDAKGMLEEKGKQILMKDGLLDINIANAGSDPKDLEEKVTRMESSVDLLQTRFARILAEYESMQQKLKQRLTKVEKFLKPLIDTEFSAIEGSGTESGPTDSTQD"}, "CNGA2": {"target": "T2, CNGA2 (Rattus norvegicus, UniProt Q00195)", "T2 sequence (Q00195 1-664)": "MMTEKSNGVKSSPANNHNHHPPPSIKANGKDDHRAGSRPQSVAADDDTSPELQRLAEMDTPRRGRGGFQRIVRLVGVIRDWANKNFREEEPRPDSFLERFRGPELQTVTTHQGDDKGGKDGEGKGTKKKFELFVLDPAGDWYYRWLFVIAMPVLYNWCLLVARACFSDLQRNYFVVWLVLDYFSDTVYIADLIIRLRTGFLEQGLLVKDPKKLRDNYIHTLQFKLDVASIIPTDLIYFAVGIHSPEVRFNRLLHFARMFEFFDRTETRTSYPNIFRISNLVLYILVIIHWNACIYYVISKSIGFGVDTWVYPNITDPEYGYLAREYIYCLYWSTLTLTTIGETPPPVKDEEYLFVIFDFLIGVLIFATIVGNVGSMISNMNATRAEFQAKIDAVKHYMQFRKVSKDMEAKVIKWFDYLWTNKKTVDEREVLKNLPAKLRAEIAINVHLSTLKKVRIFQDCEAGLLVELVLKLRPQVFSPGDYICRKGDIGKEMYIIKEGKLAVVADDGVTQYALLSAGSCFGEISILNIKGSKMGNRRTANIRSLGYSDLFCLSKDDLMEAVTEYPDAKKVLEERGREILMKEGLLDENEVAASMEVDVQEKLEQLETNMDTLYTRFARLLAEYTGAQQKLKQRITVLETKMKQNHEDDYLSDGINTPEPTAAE", "summary_of_the_method": "(§1)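 Channels expressed in Xenopus oocytes 2–10 d after cRNA injection; inside-out patches, room temperature. […] Blocker applied at 0 mV with 20-ms steps to +20 mV every 5 s. Currents were cGMP-free subtracted. Hill fit, SEM, n = 5–7 patches.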"}, "CNGA1 [2]": {"target": "T3, CNGA1 (Bos taurus, UniProt Q00194, R342D)", "T3 sequence (Q00194 1-690 R342D)": "T1 sequence (Q00194 1-690 R342Y) with Y342D"}, "CNGA1 [3]": {"target": "T4, CNGA1 (Bos taurus, UniProt Q00194)", "T4 sequence (Q00194 1-690)": "T1 sequence (Q00194 1-690 R342Y) with Y342R", "summary_of_the_method": "as §1"}}, "note": "Changes are numbered by the printed parent chain."}
{"smiles": "Cc1cc(N)c2ccccc2[n+]1CCCCCCCCCC[n+]1c(C)cc(N)c2ccccc21", "note": "[dequalinium]", "values": [{"measurement": "IC50", "setting": "CNGA1 [1]", "result": "0.091 ± 0.0001", "unit": "µM"}, {"measurement": "IC50", "setting": "CNGA2", "result": "2.4 ± 0.29", "unit": "µM"}, {"measurement": "IC50", "setting": "CNGA1 [2]", "result": "0.123 ± 0.0002", "unit": "µM"}, {"measurement": "IC50", "setting": "CNGA1 [3]", "result": "0.189 ± 0.00419", "unit": "µM"}]}
